# A selection: hits, their analogues and other compounds. The true share with any hit is near 2.1%.
# CAL PDZ FP-1: blocks peptide binding to the human CAL PDZ domain | Q9HD26 | purified CAL PDZ, TMR-peptide fluorescence polarization, 1 h | inhibition, % at 24.9 µM | 0.92% of 300,000 active | AID 602252;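 active = mean inhibition of at least 30% with at least half of replicates also reaching 30%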;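 note: 0% = DMSO neutral control and 100% = excess unlabeled competitor peptide PRC23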
# SR-BI HDL uptake: inhibitors of mouse SR-BI mediated HDL lipid uptake. inhibition, % at 12.5 µM. ldlA[mSR-BI] CHO cells, DiI-HDL uptake fluorescence, 3 h. Q61009. 0.96% of 320,000 active;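 active = mean replicate inhibition of at least 70% and a set share of replicates each scoring 70 or more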;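 note: 0% = median of neutral control wells and 100% = median of positive control wells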
# Target sequence (Q61009 whole entry, looked up): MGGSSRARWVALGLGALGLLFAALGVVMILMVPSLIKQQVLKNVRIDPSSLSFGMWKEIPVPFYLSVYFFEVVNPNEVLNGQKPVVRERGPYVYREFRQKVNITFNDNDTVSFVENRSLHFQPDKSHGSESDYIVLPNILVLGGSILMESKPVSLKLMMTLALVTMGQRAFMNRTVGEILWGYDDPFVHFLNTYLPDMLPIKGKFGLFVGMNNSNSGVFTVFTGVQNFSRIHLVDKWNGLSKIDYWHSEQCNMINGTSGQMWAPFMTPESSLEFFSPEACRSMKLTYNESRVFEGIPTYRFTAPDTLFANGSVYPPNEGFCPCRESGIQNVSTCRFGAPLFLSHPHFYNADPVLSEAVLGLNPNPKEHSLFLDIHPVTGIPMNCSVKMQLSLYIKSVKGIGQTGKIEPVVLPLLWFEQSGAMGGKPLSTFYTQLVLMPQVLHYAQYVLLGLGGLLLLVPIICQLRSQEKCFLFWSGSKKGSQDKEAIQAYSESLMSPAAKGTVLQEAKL
# SR-BI DiI-HDL act: enhances SR-BI lipid uptake from DiI-HDL | AID 504775 | activation, % at 12.5 µM | CHO ldlA[mSR-BI] cells, DiI-HDL uptake fluorescence, 3 h; 100 = double the neutral-control signal | 0.096% of 320,000 active;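 active = mean replicate activation of at least 60% and every replicate at or above 60%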;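 note: 0% = median plate neutral-control signal and 100% = twice that signal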
#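 Test system: SR-BI-overexpressing, LDLR-lacking CHO cells; Also added: labelled HDL, 10 µg/mL; Measured by: bottom-read cell fluorescence after medium removal, ex 550/em 595 nm; Timing: 3 h uptake period with compound, 37 °C; Buffer or medium: F12, 0.5% BSA, 25 mM HEPES; Doses: single compound concentration, delivered by pin transfer.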
# ARNT-TACC3 inh: disrupts binding between human ARNT and TACC3. Q9Y6A5. AlphaScreen His-ARNT PAS-B/GST-TACC3 binding, luminescence; TACC3 fragment carries E629A point mutation. inhibition, % at 9.99 µM. 0.66% of 390,000 active. AID 623870;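 active = mean inhibition of replicates at least 50% and at least half of replicates each reaching 50%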;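 note: 0% = complete ARNT plus TACC3 wells and 100% = ARNT alone without TACC3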
# miR-122 sensor: blocks miR-122 activity in Huh7 sensor cells; AID 602342; 0.3% of 340,000 active; Huh7 miR-122 Renilla luciferase sensor, 48 h; neutral wells = 0, positive control = 100; activation (reporter increase), % at 12.5 µM;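 active = mean replicate activation score at least 90 and every replicate individually at or above 90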;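 note: higher luciferase means less miR-122 activity so hits act as miR-122 inhibitors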
# CAL PDZ FP-2: inhibitors of human CAL PDZ peptide binding; purified CAL PDZ, TMR-peptide fluorescence polarization, 1 h; inhibition, % at 20 µM; 0.02% of 330,000 active; AID 504414;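 active = highest replicate inhibition of at least 40%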;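 note: plate controls were DMSO neutral control wells for no effect and unlabeled competitor peptide control wells for full effect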
#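 Material: tagged CAL PDZ domain; buffer or medium: 25 mM sodium phosphate pH 7.4, 150 mM NaCl, TCEP, IgG, Thesit; compound dosing: single point, 20 µM; schedule: 1 h incubation at room temperature before polarization reading; measured by: FP readout, S and P plane fluorescence; read-out basis: percent inhibition from loss of millipolarization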
# An asterisk follows results filed as active; x = no result given; ! = repeats disagree; [ ] = another dose, or the depositor's remark.
SMILES,CAL PDZ FP-1,SR-BI HDL uptake,SR-BI DiI-HDL act,ARNT-TACC3 inh,miR-122 sensor,CAL PDZ FP-2
Cc1cnc(C(=O)OCC(=O)c2cc(C)n(CCc3ccc(F)cc3)c2C)cn1,x,x,x,x,1,x
O=C1CCCS(=O)(=O)c2ccccc21,-1,-14,14,-15,172*,-2
C[C@H](NC(=O)C[C@@H]1C[C@@H]2c3cc(NC(=O)NC4CCCCC4)ccc3O[C@@H]2[C@H](CO)O1)c1ccccc1,x,x,x,0,-2[16.7 µM],x
CN(C)C(=O)[C@@H]1[C@@H](CO)[C@@H]2Cn3c(ccc(C4=CCCC4)c3=O)[C@H]1N2CC1CC1,x,x,x,-2,1[16.7 µM],x
COc1cccc(S(=O)(=O)N(C)C[C@H]2Oc3cc(C4=CCCC4)ccc3S(=O)(=O)N([C@H](C)CO)C[C@@H]2C)c1,x,x,x,-10,-6[16.7 µM],x
O=C(c1cccc(S(=O)(=O)NCc2ccccc2)c1)N1CCN(c2ccccc2)CC1,2,12,-12,4,x,-1
CCOC(=O)c1cc2nc(OCC)nc(OCC)c2[nH]1,41*,20,-20,-19,3,0
O=C(N/N=C/c1cc(Cl)ccc1O)c1ccc(Br)cc1,-6,135*,-135,-1,x,0
CCOc1ccc(NC(=O)CN(C)C(=O)c2ccccc2OCc2cccc(C)c2)cc1OCC,-2,86*,-86,-16,-1,0
CC1(C)Cc2nc3sc4c(NCCO)ncnc4c3cc2CS1,1,79*,-79,10,-6,-2
COc1ccc(Nc2nc(-c3cccs3)nc3ccccc23)c(OC)c1,-1,77*,-77,-5,0,0
COc1ccc(C(C)=O)cc1COC(=O)CNC(=O)c1ccc(Cl)cc1,0,59,-59,4,x,-3
C[C@@H]1CN([C@H](C)CO)S(=O)(=O)c2ccc(C3=CCCCC3)cc2O[C@H]1CN(C)C(=O)C1CCC1,x,x,x,3,18[16.7 µM],x
COc1ccc(NS(=O)(=O)c2ccc(N3CCOCC3)c(NC(=O)c3cccc(F)c3)c2)cc1,-4,44,-44,-6,190*,-3
S=C(N/N=C/c1ccccc1)N1CCOCC1,-4,-13,13,46*,-13,0
O=C(Nc1cccc(S(=O)(=O)N2CCOCC2)c1)c1ccc2ccccc2n1,6,x,x,-67,8,-2
C[C@H](CO)N1C[C@H](C)[C@H](CN(C)C(=O)C2CCC2)Oc2cc(-c3ccc(F)cc3)ccc2S1(=O)=O,x,x,x,x,13[16.7 µM],x
COc1ccccc1NS(=O)(=O)c1cc(C)ccc1C,-3,16,-16,-1,141*,-1
Cc1ccc(NC(=O)/C(C#N)=C/c2cn(CC(=O)NCc3ccco3)c3ccccc23)cc1C,-8,36,-36,-4,x,x
CCN(CC)CC(=O)NCC1(c2ccccc2)CCOCC1,70*,-6,6,-6,0,-2
O=C(/C=C/c1ccccc1Cl)N(Cc1ccc(Cl)cc1)C1CCS(=O)(=O)C1 (stereo not drawn),71*,23,-23,4,x,-1
COCC(=O)N(C)C[C@@H]1Oc2ncc(C#CC(C)(C)O)cc2C(=O)N([C@H](C)CO)C[C@H]1C,x,x,x,-4,-1[16.7 µM],x
CCCCc1ccc(N=N/C(C(=O)Nc2cc(OC)c(NC(C)=O)cc2OC)=C(/C)O)cc1,-18,87*,-87,-9,x,0
C[C@@H]1CN([C@@H](C)CO)C(=O)c2cc(-c3cccnc3)cnc2O[C@H]1CN(C)C(=O)C1CCOCC1,x,x,x,-8,3[16.7 µM],x
O=C(NN=C1CCN(Cc2ccccc2)CC1)c1ccccc1O,-15,-3,3,11,34,-1
CCOC(=O)c1ccc(NC(=S)NCCCn2ccnc2)cc1,x,-10,10,35*,28,-1
CCc1nnc(NC(=O)Cc2ccc(OC)c(S(=O)(=O)N3CCOCC3)c2)s1,x,x,x,x,3,x
